ChEMBL document CHEMBL3593207, “Imidazole clubbed 1,3,4-oxadiazole derivatives as potential antifungal agents” (2015)
Converted amounts (≈) assume the structure as drawn.

Legend:
Format in all cases: functional
Candida albicans [1] = assay: Antifungal activity against clinical isolates of Candida albicans 2367 after 48 hrs by disc diffusion assay
Outline: (§1)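 Cells grown in YPD were mixed at 10^3 cells/ml into molten agar (about 40 °C) and poured into plates. Test compound at 1/2×MIC, MIC and 2×MIC was spotted on filter discs on the set agar, with fluconazole and 1% DMSO as positive and vehicle controls. Plates were incubated 48 h at 37 °C, then inhibition zone diameters were recorded in mm.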

Candida albicans [2] = assay: Antifungal activity against clinical isolates of Candida albicans 2779 after 48 hrs by disc diffusion assay; outline: as §1
Candida tropicalis [3] = assay: Antifungal activity against clinical isolates of Candida tropicalis 2029 after 48 hrs by disc diffusion assay; outline: as §1
Candida tropicalis [4] = assay: Antifungal activity against clinical isolates of Candida tropicalis 2356 after 48 hrs by disc diffusion assay; outline: as §1
Candida albicans [5] = assay: Inhibition of ergosterol biosynthesis in Candida albicans ATCC 10261 assessed as ergosterol content after 16 hrs by spectrophotometer analysis; design: scale not given: the % may be the effect or the level left
Outline: (§2)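 Cells were pelleted, washed, weighed wet, and saponified in 3 mL 25% alcoholic KOH at 85 °C for 1 h. Sterols were extracted with 1 mL water plus 3 mL n-heptane. Ergosterol content is expressed relative to untreated control cells.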

Candida tropicalis [6] = assay: Inhibition of ergosterol biosynthesis in Candida tropicalis ATCC 750 assessed as ergosterol content after 16 hrs by spectrophotometer analysis; design: scale not given: the % may be the effect or the level left; outline: as §2
Candida albicans [7] = assay: Inhibition of ergosterol biosynthesis in Candida albicans 2323 assessed as ergosterol content after 16 hrs by spectrophotometer analysis; design: scale not given: the % may be the effect or the level left; outline: as §2
Candida albicans [8] = assay: Inhibition of ergosterol biosynthesis in Candida albicans 2367 assessed as ergosterol content after 16 hrs by spectrophotometer analysis; design: scale not given: the % may be the effect or the level left; outline: as §2
Candida albicans [9] = assay: Inhibition of ergosterol biosynthesis in Candida albicans 2779 assessed as ergosterol content after 16 hrs by spectrophotometer analysis; design: scale not given: the % may be the effect or the level left; outline: as §2
Candida tropicalis [10] = assay: Inhibition of ergosterol biosynthesis in Candida tropicalis 2029 assessed as ergosterol content after 16 hrs by spectrophotometer analysis; design: scale not given: the % may be the effect or the level left; outline: as §2
Candida tropicalis [11] = assay: Inhibition of ergosterol biosynthesis in Candida tropicalis 2356 assessed as ergosterol content after 16 hrs by spectrophotometer analysis; design: scale not given: the % may be the effect or the level left; outline: as §2
Candida albicans [12] = assay: Antifungal activity against Candida albicans ATCC 10261 by broth microdilution assay
Outline: (§3)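 CLSI M27-A3 broth microdilution. Compounds diluted to 1 mg/ml in 1% DMSO. Fluconazole (1 mg/ml) served as positive control, 1% DMSO as vehicle control, with media and culture controls. Triplicate at each concentration, repeated thrice. Inocula came from YPDA stocks subcultured in broth for 48 h at 37 °C.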

Candida tropicalis [13] = assay: Antifungal activity against Candida tropicalis ATCC 750 by broth microdilution assay; outline: as §3
Candida albicans [14] = assay: Antifungal activity against clinical isolates of Candida albicans 2323 by broth microdilution assay; outline: as §3
Candida albicans [15] = assay: Antifungal activity against clinical isolates of Candida albicans 2367 by broth microdilution assay; outline: as §3
Candida albicans [16] = assay: Antifungal activity against clinical isolates of Candida albicans 2779 by broth microdilution assay; outline: as §3
Candida tropicalis [17] = assay: Antifungal activity against clinical isolates of Candida tropicalis 2029 by broth microdilution assay; outline: as §3
Candida tropicalis [18] = assay: Antifungal activity against clinical isolates of Candida tropicalis 2356 by broth microdilution assay; outline: as §3
Candida albicans [19] = assay: Antifungal activity against Candida albicans ATCC 10261 after 48 hrs by disc diffusion assay; outline: as §1
Candida tropicalis [20] = assay: Antifungal activity against Candida tropicalis ATCC 750 after 48 hrs by disc diffusion assay; outline: as §1
Candida albicans [21] = assay: Antifungal activity against clinical isolates of Candida albicans 2323 after 48 hrs by disc diffusion assay; outline: as §1

SMILES: OC(Cn1cncn1)(Cn1cncn1)c1ccc(F)cc1F [FLUCONAZOLE]
- inhibition zone (IZ) (Candida albicans [1]): 10 mm
- inhibition zone (IZ) (Candida albicans [2]): 13 mm
- inhibition zone (IZ) (Candida tropicalis [3]): 11 mm
- inhibition zone (IZ) (Candida tropicalis [4]): 8 mm
- Activity (Candida albicans [5]): 100%
- Activity (Candida tropicalis [6]): 100%
- Activity (Candida albicans [7]): 100%
- Activity (Candida albicans [8]): 100%
- Activity (Candida albicans [9]): 100%
- Activity (Candida tropicalis [10]): 100%
- Activity (Candida tropicalis [11]): 100%
- MIC (Candida albicans [12]): 8 µg/mL (≈ 26.1 µM)
- MIC (Candida tropicalis [13]): 16 µg/mL (≈ 52.2 µM)
- MIC (Candida albicans [14]): 32 µg/mL (≈ 104 µM)
- MIC (Candida albicans [15]): 16 µg/mL (≈ 52.2 µM)
- MIC (Candida albicans [16]): 32 µg/mL (≈ 104 µM)
- MIC (Candida tropicalis [17]): 32 µg/mL (≈ 104 µM)
- MIC (Candida tropicalis [18]): 62 µg/mL (≈ 202 µM)
- inhibition zone (IZ) (Candida albicans [19]): 11 mm
- inhibition zone (IZ) (Candida tropicalis [20]): 16 mm
- inhibition zone (IZ) (Candida albicans [21]): 9 mm
